Measurements reported in ChEMBL document CHEMBL3286113, “New potent antibacterial oxazolidinone (MRX-I) with an improved class safety profile” (J Med Chem, 2014).
≈ marks a conversion by molar mass, not a printed value.

Legend:
Rattus norvegicus [1] = assay: Toxicity in female rat assessed as effect on platelet count at 200 to 300 mg/kg/day, po bid administered for 4 weeks (reference value: 654.6 x 10^9/L); type: organism-based; set-up: route oral; details: in vivo, 672 h
[2] = Tmax in po dosed mouse; type: ADME, organism-based; details: in vivo
Canis familiaris = assay: Dose normalized Cmax in po dosed dog; type: ADME, organism-based, Canis lupus familiaris; details: in vivo
[3] = Clastogenicity in CHL cells assessed as induction of structural chromosomal aberration at 25 to 200 ug/mL measured over 24 hrs in presence of metabolic activation; type: toxicity, cell-based, Cricetulus griseus; details: chinese hamster
Method in brief: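 Chinese hamster lung cells scored for structural chromosome aberrations with or without metabolic activation. Exposure was 50–400 μg/mL over 6 h, or 25–200 μg/mL over 24 h.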

[4] = biological target: T1, Amine oxidase [flavin-containing] A (Homo sapiens, UniProt P21397); assay: Inhibition of MAO-A (unknown origin) using tyramine as substrate after 30 to 60 mins by fluorescence plate reader analysis
T1 sequence (P21397 whole entry): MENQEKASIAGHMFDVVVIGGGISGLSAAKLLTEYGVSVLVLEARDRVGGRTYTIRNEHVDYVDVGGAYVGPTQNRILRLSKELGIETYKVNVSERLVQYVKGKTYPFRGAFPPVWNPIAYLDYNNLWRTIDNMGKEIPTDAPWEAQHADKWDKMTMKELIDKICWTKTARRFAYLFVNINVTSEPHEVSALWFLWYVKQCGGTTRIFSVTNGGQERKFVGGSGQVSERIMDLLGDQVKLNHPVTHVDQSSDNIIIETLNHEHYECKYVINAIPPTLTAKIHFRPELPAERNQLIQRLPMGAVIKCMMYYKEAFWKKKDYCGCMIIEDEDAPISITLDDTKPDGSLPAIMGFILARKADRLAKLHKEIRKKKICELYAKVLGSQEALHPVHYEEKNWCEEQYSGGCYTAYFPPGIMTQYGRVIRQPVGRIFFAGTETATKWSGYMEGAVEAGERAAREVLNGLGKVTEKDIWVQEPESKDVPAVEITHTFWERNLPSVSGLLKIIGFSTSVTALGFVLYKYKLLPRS

Rattus norvegicus [5] = assay: Toxicity in female rat assessed as effect on lymphocyte count at 100 mg/kg/day, po bid administered for 4 weeks (reference value: 74.8%); type: organism-based; set-up: route oral; details: in vivo, 672 h
[6] = Tmax in fasted human at 600 mg, po administered as single dose; type: ADME, organism-based; details: in vivo
Method in brief: (§1)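 Randomized single-dose, three-period Latin-square crossover in 12 healthy volunteers (six per gender), fasting. Single oral doses of 300, 600 and 900 mg were separated by a 1-week washout. PK parameters were derived by noncompartmental analysis.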

Cytochrome P450 1A2 = Cytochrome P450 1A2 (Homo sapiens, UniProt P05177); assay: Inhibition of CYP1A2 (unknown origin) at 1 to 200 uM; type: ADME
Staphylococcus aureus [7] = assay: Antibacterial activity against Staphylococcus aureus assessed as time required for growth inhibition; type: functional
Rattus norvegicus [8] = assay: Toxicity in female rat assessed as effect on hemoglobin level at 200 to 300 mg/kg/day, po bid administered for 4 weeks (reference value: 141.8 g/L); type: organism-based; set-up: route oral; details: in vivo, 672 h
[9] = Tmax in po dosed rat; type: ADME, organism-based; details: in vivo
[10] = Tmax in fasted human at 300 mg, po administered as single dose; type: ADME, organism-based; details: in vivo; method in brief: as §1
[11] = Cmax in fasted human at 900 mg, po administered as single dose; type: ADME, organism-based; set-up: dose 900 mg, route oral; details: in vivo
Method in brief: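 Healthy volunteers (12; six of each sex) in a three-period Latin-square crossover. Each received single oral doses of 300, 600 and 900 mg under fasting conditions, with a 1-week washout between doses. Parameters from a noncompartmental model.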

Streptococcus pneumoniae [12] = assay: Antibacterial activity against Streptococcus pneumoniae assessed as time required for growth inhibition; type: functional
[13] = Tmax in fasted human at 900 mg, po administered as single dose; type: ADME, organism-based; details: in vivo; method in brief: as §1
Rattus norvegicus [14] = assay: Toxicity in female rat assessed as effect on neutrophil count at 100 mg/kg/day, po bid administered for 4 weeks (reference value: 22.4%); type: organism-based; set-up: route oral; details: in vivo, 672 h
[15] = system: Streptococcus constellatus; assay: Antibacterial activity against Streptococcus constellatus; type: functional
MAO-A = MAO-A (Homo sapiens, UniProt P21397); assay: Ratio of compound IC50 to linezolid IC50 for MAO-A (unknown origin) by fluorescence plate reader analysis; type: ADME
Staphylococcus aureus [16] = assay: Antibacterial activity against Staphylococcus aureus measured after 3 serial passages; type: functional
Rattus norvegicus [17] = assay: Toxicity in female rat assessed as effect on reticulocyte count at 100 mg/kg/day, po bid administered for 4 weeks (reference value: 1.48%); type: organism-based; set-up: route oral; details: in vivo, 672 h
Staphylococcus aureus [18] = assay: Antibacterial activity against Staphylococcus aureus measured after 6 serial passages; type: functional
Mus musculus = assay: Dose normalized AUC (0 to t) in po dosed mouse; type: ADME, organism-based; details: in vivo
Staphylococcus aureus [19] = assay: Antibacterial activity against methicillin-resistant Staphylococcus aureus; type: functional
[20] = AUC (0 to 24 hrs) in human at 800 mg, po administered as single dose with meal measured on day 1; type: ADME, organism-based; set-up: dose 800 mg, time < 24 hr, route oral; details: plasma
Method in brief: (§2)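 Randomized, double-blind, placebo-controlled multiple-dose study in 32 healthy subjects (half male, half female). Subjects took 28 oral doses of 600 or 800 mg over 15 days, each with a meal. A single dose was given on days 1 and 15 for full PK, and doses were given Q12h from day 2 to day 14. AUC0−24 was measured on days 1 and 15.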

[21] = Cmax in female rat at 5 mg/kg, po; type: ADME, organism-based; set-up: dose 5 mg/kg, route oral; details: in vivo
Enterococcus faecalis [22] = assay: Antibacterial activity against vancomycin-sensitive Enterococcus faecalis ATCC 29212; type: functional
Streptococcus pneumoniae [23] = assay: Antibacterial activity against penicillin-sensitive Streptococcus pneumoniae isolate 0806 in po dosed mouse systemic infection model; type: functional; details: isolate 0806, po
Enterococcus = assay: Bacteriostatic activity against vancomycin-sensitive Enterococcus; type: functional
[24] = AUC (0 to 24 hrs) in human at 600 mg, po administered as single dose with meal measured on day 1; type: ADME, organism-based; set-up: time < 24 hr, dose 600 mg, route oral; details: plasma; method in brief: as §2
[25] = AUC (0 to 24 hrs) in human at 600 mg, po administered as single dose with meal measured on day 15; type: ADME, organism-based; set-up: time < 24 hr, dose 600 mg, route oral; details: plasma; method in brief: as §2
Enterococcus faecalis [26] = assay: Antibacterial activity against vancomycin-resistant Enterococcus faecalis isolate EFL 4041 in po dosed mouse systemic infection model; type: functional; details: isolate EFL 4041, po
[27] = AUC (0 to t) in male rat at 45 mg/kg, po; type: ADME, organism-based; set-up: dose 45 mg/kg, route oral; details: plasma
Method in brief: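 Rat PK by gender, with single oral doses of 5, 15 and 45 mg/kg and an iv dose of 5 mg/kg. Tmax, Cmax, T1/2 and AUC0−t were reported per gender.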

[28] = system: Staphylococcus saprophyticus; assay: Antibacterial activity against Staphylococcus saprophyticus; type: functional
Rattus norvegicus [29] = assay: Toxicity in female rat assessed as effect on lymphocyte count at 20 mg/kg/day, po bid administered for 4 weeks (reference value: 74.8%); type: organism-based; set-up: route oral; details: in vivo, 672 h
[30] = Half life in female rat at 45 mg/kg, po; type: ADME, organism-based; set-up: dose 45 mg/kg, route oral; details: in vivo
[31] = Tmax in male rat at 45 mg/kg, po; type: ADME, organism-based; set-up: dose 45 mg/kg, route oral; details: in vivo
Method in brief: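 Male and female rats received single oral doses of 5, 15 or 45 mg/kg, with 5 mg/kg iv as a reference arm. Tmax was read from the plasma concentration–time profile for each gender.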

Staphylococcus aureus [32] = assay: Antibacterial activity against Staphylococcus aureus measured after 7 serial passages; type: functional

Chain of Cytochrome P450 1A2 (P05177 whole entry): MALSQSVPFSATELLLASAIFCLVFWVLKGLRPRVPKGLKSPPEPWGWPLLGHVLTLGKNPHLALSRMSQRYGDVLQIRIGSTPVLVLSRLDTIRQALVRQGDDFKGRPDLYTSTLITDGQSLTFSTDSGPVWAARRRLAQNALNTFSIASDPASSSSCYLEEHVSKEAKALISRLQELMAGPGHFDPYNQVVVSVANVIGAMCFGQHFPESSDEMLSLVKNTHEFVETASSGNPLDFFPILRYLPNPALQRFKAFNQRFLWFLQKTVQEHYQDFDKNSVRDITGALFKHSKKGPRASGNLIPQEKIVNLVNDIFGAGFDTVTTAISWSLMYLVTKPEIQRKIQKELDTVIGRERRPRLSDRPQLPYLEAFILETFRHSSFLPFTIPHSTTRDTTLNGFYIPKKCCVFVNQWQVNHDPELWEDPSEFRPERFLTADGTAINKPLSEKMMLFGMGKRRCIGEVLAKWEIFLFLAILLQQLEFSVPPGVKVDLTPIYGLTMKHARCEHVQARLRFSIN

Q: Which Activity (Rattus norvegicus [1]) does the source give for `O=C1C=CN(c2c(F)cc(N3C[C@H](CNc4ccon4)OC3=O)c(F)c2F)CC1` [CONTEZOLID] here?
A: The Activity was 464.2 ×10⁹ /L.

Q: What about the Tmax [2] of the same molecule?
A: The Tmax was 0.5 h.

Q: What about the Cmax/dose (Canis familiaris) of the same molecule?
A: Its Cmax/dose is 259 ng/mL/(mg/kg).

Q: What about the Activity [3] of the same molecule?
A: The Activity was “Non-toxic”.

Q: And the IC50 [4]?
A: The IC50 was 103 µM.

Q: And the Activity (Rattus norvegicus [5])?
A: Its Activity is 78.8%.

Q: What about the Tmax [6] of the same molecule?
A: The Tmax was 2 h.

Q: What about the “inhibition (INH)” value (Cytochrome P450 1A2) of the same molecule?
A: Its value is “Not Active”.

Q: And the Time (Staphylococcus aureus [7])?
A: Its Time is 1.6 h.

Q: And the Activity (Rattus norvegicus [8])?
A: Its Activity is 117.6 g/L.

Q: What about the Tmax [9] of the same molecule?
A: Its Tmax is 0.5 h.

Q: What about the Tmax [10] of the same molecule?
A: Its Tmax is 1.25 h.

Q: And the Cmax [11]?
A: The Cmax was 15200 ng/mL.

Q: And the Time (Streptococcus pneumoniae [12])?
A: The Time was 1.8 h.

Q: And the Tmax [13]?
A: Its Tmax is 1.4 h.

Q: What about the Activity (Rattus norvegicus [14]) of the same molecule?
A: The Activity was 18.4%.

Q: And the MIC50 [15]?
A: The MIC50 was 0.5 µg/mL (≈ 1.22 µM).

Q: And the MIC90 [15]?
A: The MIC90 was 1 µg/mL (≈ 2.45 µM).

Q: And the selectivity ratio (MAO-A)?
A: Its selectivity ratio is 5.2.

Q: And the MIC (Staphylococcus aureus [16])?
A: The MIC was 2 µg/mL (≈ 4.9 µM).

Q: What about the Activity (Rattus norvegicus [17]) of the same molecule?
A: Its Activity is 1.46%.

Q: What about the MIC (Staphylococcus aureus [18]) of the same molecule?
A: The MIC was 2 µg/mL (≈ 4.9 µM).

Q: And the AUCt/dose (Mus musculus)?
A: Its AUCt/dose is 1654 ng·h/mL/mg/kg.

Q: And the MIC90 (Staphylococcus aureus [19])?
A: The MIC90 was 0.5 µg/mL (≈ 1.22 µM).

Q: What about the AUC(0-t) at 24 h [20] of the same molecule?
A: Its AUC(0-t) at 24 h is 91800 ng·h/mL.

Q: What about the Cmax [21] of the same molecule?
A: The Cmax was 9390 ng/mL.

Q: What about the MIC (Enterococcus faecalis [22]) of the same molecule?
A: The MIC was 1 µg/mL (≈ 2.45 µM).

Q: And the ED50 (Streptococcus pneumoniae [23])?
A: The ED50 was 22 mg/kg.

Q: And the MIC50 (Enterococcus)?
A: The MIC50 was 1 µg/mL (≈ 2.45 µM).

Q: And the MIC90 (Enterococcus)?
A: The MIC90 was 1 µg/mL (≈ 2.45 µM).

Q: And the AUC(0-t) at 24 h [24]?
A: The AUC(0-t) at 24 h was 68600 ng·h/mL.

Q: What about the AUC(0-t) at 24 h [25] of the same molecule?
A: Its AUC(0-t) at 24 h is 72900 ng·h/mL.

Q: And the ED50 (Enterococcus faecalis [26])?
A: Its ED50 is 6.2 mg/kg.

Q: And the AUC(0-t) [27]?
A: The AUC(0-t) was 93800 ng·h/mL.

Q: And the MIC50 [28]?
A: The MIC50 was 0.5 µg/mL (≈ 1.22 µM).

Q: And the MIC90 [28]?
A: The MIC90 was 1 µg/mL (≈ 2.45 µM).

Q: What about the Activity (Rattus norvegicus [29]) of the same molecule?
A: The Activity was 83.4%.

Q: What about the half-life [30] of the same molecule?
A: Its half-life is 1.87 h.

Q: What about the Tmax [31] of the same molecule?
A: Its Tmax is 1 h.

Q: And the MIC (Staphylococcus aureus [32])?
A: Its MIC is 2 µg/mL (≈ 4.9 µM).
